Data as given in ChEMBL document CHEMBL4265991.

Experiments:
[1] = substrate: COc1c(C)c2c(c(O)c1C/C=C(\C)CCC(=O)O)C(=O)OC2; conditions: Cryptococcus neoformans; 0.156 uM
[2] = compound: COc1ccccc1-c1nnc(SC2=CS(=O)(=O)c3ccccc32)o1; assay: (§1) Inhibition of recombinant Cryptococcus neoformans His-tagged IMPDH expressed in Escherichia coli BL21 (DE3) at 0.3 uM assessed as Vmax for substrate using NAD as fixed substrate at 700 uM and IMP as second substrate with varying concentrations of 25 to 800 uM (reference value: 1.5 microM/min)
How it was run: (§2)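 Recombinant C. neoformans IMPDH, 100 nM final, reaction started by adding enzyme. NADH production monitored at 340 nm. Inhibitor series ran from 20 to 0.31 µM; MPA tested at 312 to 39 nM. Km and Vmax fitted to the Michaelis–Menten equation; inhibition type taken from shifts in Km and Vmax.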

[3] = compound: O=S1(=O)C=C(Sc2nnc(-c3ccccc3)o2)c2ccccc21; assay: as §1
How it was run: as §2

[4] = compound: COc1ccccc1-c1nnc(SC2=CS(=O)(=O)c3ccccc32)o1; assay: (§3) Inhibition of recombinant Cryptococcus neoformans His-tagged IMPDH expressed in Escherichia coli BL21 (DE3) at 2.5 uM assessed as Kcat for substrate using IMP as fixed substrate at 500 uM and NAD as second substrate with varying concentrations of 31.25 to 1300 uM (reference value: 21.5 /s)
How it was run: as §2

[5] = compound: O=S1(=O)C=C(Sc2nnc(-c3ccccc3)o2)c2ccccc21; assay: as §3
How it was run: as §2

[6] = compound: COc1ccccc1-c1nnc(SC2=CS(=O)(=O)c3ccccc32)o1; assay: (§4) Inhibition of recombinant Cryptococcus neoformans His-tagged IMPDH expressed in Escherichia coli BL21 (DE3) at 2.5 uM assessed as Vmax for substrate using IMP as fixed substrate at 500 uM and NAD as second substrate with varying concentrations of 31.25 to 1300 uM (reference value: 1.5 microM/min)
How it was run: as §2

[7] = compound: O=S1(=O)C=C(Sc2nnc(-c3ccccc3)o2)c2ccccc21; assay: as §4
How it was run: as §2

[8] = compound: O=S1(=O)C=C(Sc2nnc(-c3ccccc3)o2)c2ccccc21; assay: Inhibition of recombinant Cryptococcus neoformans His-tagged IMPDH expressed in Escherichia coli BL21 (DE3) at 0.3 uM assessed as Kcat for substrate using IMP as fixed substrate at 500 uM and NAD as second substrate with varying concentrations of 31.25 to 1300 uM (reference value: 1.5 /s)
[9] = substrate: COc1c(C)c2c(c(O)c1C/C=C(\C)CCC(=O)O)C(=O)OC2; conditions: Cryptococcus neoformans; 0.156 uM; remark: listed apart in the source
[10] = substrate: COc1c(C)c2c(c(O)c1C/C=C(\C)CCC(=O)O)C(=O)OC2; conditions: Cryptococcus neoformans; 0.078 uM
[11] = substrate: COc1c(C)c2c(c(O)c1C/C=C(\C)CCC(=O)O)C(=O)OC2; conditions: Cryptococcus neoformans; 0.156 uM; remark: listed apart in the source
[12] = compound: COc1ccccc1-c1nnc(SC2=CS(=O)(=O)c3ccccc32)o1; assay: Inhibition of recombinant Cryptococcus neoformans His-tagged IMPDH expressed in Escherichia coli BL21 (DE3) at 0.3 uM assessed as Kcat for substrate using IMP as fixed substrate at 500 uM and NAD as second substrate with varying concentrations of 31.25 to 1300 uM (reference value: 21.5 /s)
How it was run: as §2

[13] = substrate: COc1c(C)c2c(c(O)c1C/C=C(\C)CCC(=O)O)C(=O)OC2; conditions: Cryptococcus neoformans; 0.078 uM; remark: listed apart in the source
[14] = compound: COc1ccccc1-c1nnc(SC2=CS(=O)(=O)c3ccccc32)o1; assay: (§5) Inhibition of recombinant Cryptococcus neoformans His-tagged IMPDH expressed in Escherichia coli BL21 (DE3) at 2.5 uM assessed as Km for substrate using NAD as fixed substrate at 700 uM and IMP as second substrate with varying concentrations of 25 to 800 uM (reference value: 257.5 +/- 23 microM)
How it was run: as §2

[15] = compound: O=S1(=O)C=C(Sc2nnc(-c3ccccc3)o2)c2ccccc21; assay: as §5
How it was run: as §2

[16] = substrate: COc1c(C)c2c(c(O)c1C/C=C(\C)CCC(=O)O)C(=O)OC2; conditions: Cryptococcus neoformans; 0.156 uM; remark: listed apart in the source
[17] = substrate: COc1c(C)c2c(c(O)c1C/C=C(\C)CCC(=O)O)C(=O)OC2; conditions: Cryptococcus neoformans; 0.039 uM
[18] = substrate: COc1c(C)c2c(c(O)c1C/C=C(\C)CCC(=O)O)C(=O)OC2; conditions: Cryptococcus neoformans; 0.156 uM; remark: listed apart in the source
[19] = compound: COc1ccccc1-c1nnc(SC2=CS(=O)(=O)c3ccccc32)o1; assay: (§6) Inhibition of recombinant Cryptococcus neoformans His-tagged IMPDH expressed in Escherichia coli BL21 (DE3) at 2.5 uM assessed as Vmax for substrate using NAD as fixed substrate at 700 uM and IMP as second substrate with varying concentrations of 25 to 800 uM (reference value: 1.5 microM/min)
How it was run: as §2

[20] = compound: O=S1(=O)C=C(Sc2nnc(-c3ccccc3)o2)c2ccccc21; assay: as §6
How it was run: as §2

[21] = compound: COc1ccccc1-c1nnc(SC2=CS(=O)(=O)c3ccccc32)o1; assay: (§7) Inhibition of recombinant Cryptococcus neoformans His-tagged IMPDH expressed in Escherichia coli BL21 (DE3) at 0.3 uM assessed as Km for substrate using IMP as fixed substrate at 500 uM and NAD as second substrate with varying concentrations of 31.25 to 1300 uM (reference value: 257.5 +/- 23 microM)
How it was run: as §2

[22] = compound: O=S1(=O)C=C(Sc2nnc(-c3ccccc3)o2)c2ccccc21; assay: as §7
How it was run: as §2

[23] = substrate: COc1c(C)c2c(c(O)c1C/C=C(\C)CCC(=O)O)C(=O)OC2; conditions: Cryptococcus neoformans; 0.078 uM; remark: listed apart in the source
[24] = compound: COc1ccccc1-c1nnc(SC2=CS(=O)(=O)c3ccccc32)o1; assay: (§8) Inhibition of recombinant Cryptococcus neoformans His-tagged IMPDH expressed in Escherichia coli BL21 (DE3) at 10 uM assessed as Kcat for substrate using NAD as fixed substrate at 700 uM and IMP as second substrate with varying concentrations of 25 to 800 uM (reference value: 21.5 /s)
How it was run: as §2

[25] = compound: O=S1(=O)C=C(Sc2nnc(-c3ccccc3)o2)c2ccccc21; assay: as §8
How it was run: as §2

[26] = compound: COc1ccccc1-c1nnc(SC2=CS(=O)(=O)c3ccccc32)o1; assay: (§9) Inhibition of recombinant Cryptococcus neoformans His-tagged IMPDH expressed in Escherichia coli BL21 (DE3) at 0.3 uM assessed as Vmax for substrate using IMP as fixed substrate at 500 uM and NAD as second substrate with varying concentrations of 31.25 to 1300 uM (reference value: 1.5 microM/min)
How it was run: as §2

[27] = compound: O=S1(=O)C=C(Sc2nnc(-c3ccccc3)o2)c2ccccc21; assay: as §9
How it was run: as §2

B1: Inosine-5'-monophosphate dehydrogenase (Cryptococcus neoformans var. neoformans serotype D (strain JEC21 /ATCC MYA-565) (Filobasidiella neoformans)), Q5KP44 (protein)
chain: MADTNPNAPPRSDSLLNPADALKYLEEYPRGDGLSLQELMDSRKNGGLTYNDFLVLPGHISFPASDVSLQSRATKNIVLNTPFLSSPMDTVTEDRMAIALALHGGLGIIHHNCSAEEQAAMVRRVKKYENGFITDPLCLGPDATVGDVLEIKAKFGFCGVPITETGAPNSKLLGIVTGRDVQFQDAETPIKSVMTTEVVTGSSPITLEKANSLLRETKKGKLPIVDSNGHLVSLVARSDLLKNQNYPYASKVPESKQLYCGAAIGTRPGDKDRLKLLAEAGLDVVVLDSSQGDSVYQIEFIKWIKQTYPKIEIIAGNVVTREQAAQLIAAGADGLRIGMGSGSICITQEVMAVGRPQGTAVYAVAEFASRFGIPCIADGGIGNIGHIAKALALGASAVMMGGLLAGTTESPGEYFYHEGKRVKVYRGMGSIEAMEHTQRGSASGKRSILNLDNAATARYFSEADAVKVAQGVSGDVADKGSINKFVPYLFTGLQHSFQDAGVKSVSELHSCARSGSLRFELRTASAQLEGGVHGLNSYTKRLFA
Q: B1 was tested. Which Vmax [1] did it give?
A: 0.26 µM/min

Q: And the Vmax [2]?
A: 1.4 µM/min

Q: What about the Vmax [3] of the same protein?
A: 1.1 µM/min

Q: And the kcat [4]?
A: 1.5 s⁻¹

Q: What about the kcat [5] of the same protein?
A: 1.3 s⁻¹

Q: What about the Vmax [6] of the same protein?
A: 1.5 µM/min

Q: And the Vmax [7]?
A: 1.3 µM/min

Q: And the kcat [8]?
A: 1.5 s⁻¹

Q: And the Km [9]?
A: 37 µM

Q: And the kcat [10]?
A: 0.6 s⁻¹

Q: What about the kcat [11] of the same protein?
A: 0.3 s⁻¹

Q: And the kcat [12]?
A: 1.5 s⁻¹

Q: And the Vmax [13]?
A: 0.6 µM/min

Q: What about the Km [14] of the same protein?
A: 165 µM

Q: What about the Km [15] of the same protein?
A: 187 µM

Q: What about the Vmax [16] of the same protein?
A: 0.3 µM/min

Q: What about the Vmax [17] of the same protein?
A: 0.9 µM/min

Q: What about the kcat [18] of the same protein?
A: 0.25 s⁻¹

Q: What about the Vmax [19] of the same protein?
A: 1 µM/min

Q: And the Vmax [20]?
A: 0.9 µM/min

Q: What about the Km [21] of the same protein?
A: 278 µM

Q: And the Km [22]?
A: 307 µM

Q: And the Vmax [23]?
A: 0.6 µM/min

Q: What about the kcat [24] of the same protein?
A: 0.7 s⁻¹

Q: What about the kcat [25] of the same protein?
A: 0.6 s⁻¹

Q: What about the Vmax [26] of the same protein?
A: 1.5 µM/min

Q: What about the Vmax [27] of the same protein?
A: 1.5 µM/min
